Laboratory results published in ChEMBL document CHEMBL1131635 (J Med Chem, 1998).

Molecular target: T1, Phosphoglycerate kinase (Saccharomyces cerevisiae S288c, UniProt P00560)
T1 sequence (P00560 whole entry): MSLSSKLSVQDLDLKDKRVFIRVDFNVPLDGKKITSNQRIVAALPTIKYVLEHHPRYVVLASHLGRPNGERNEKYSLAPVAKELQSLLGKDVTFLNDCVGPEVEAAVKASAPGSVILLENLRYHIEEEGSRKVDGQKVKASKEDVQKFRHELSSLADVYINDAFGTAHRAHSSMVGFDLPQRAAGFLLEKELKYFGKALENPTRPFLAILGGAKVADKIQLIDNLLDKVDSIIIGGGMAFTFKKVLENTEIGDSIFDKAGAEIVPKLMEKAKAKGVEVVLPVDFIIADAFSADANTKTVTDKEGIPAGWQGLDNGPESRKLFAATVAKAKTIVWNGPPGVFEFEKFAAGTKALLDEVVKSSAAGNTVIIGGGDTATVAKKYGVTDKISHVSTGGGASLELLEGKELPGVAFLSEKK
Assay: Dissociation constant of phosphoglycerate kinase (PGK) at pH (3.0-11.0) was determined
In short: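 Free bisphosphonic acids in stirred solution were titrated from pH 11 down to pH 3 by controlled addition of 0.1 M HCl using an autotitrator with a combined glass electrode. The titration curves were plotted over pH 3–11, and successive pKa values of the phosphonic acid groups were calculated from the experimental data.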

Structure (SMILES)	Kd
O=C(CCCP(=O)(O)O)CP(=O)(O)O	19 µM
O=C(CP(=O)(O)O)NCC(F)(F)P(=O)(O)O	2 µM
O=P(O)(O)CCCCC(F)(F)P(=O)(O)O	4 µM
O=P(O)(O)CCCCCCP(=O)(O)O	2130 µM
O=C(CCP(=O)(O)O)CP(=O)(O)O	2 µM
O=C(CCC(F)(F)P(=O)(O)O)C(F)(F)P(=O)(O)O	5 µM
O=C(CCP(=O)(O)O)C(F)(F)P(=O)(O)O	3 µM
O=C(CCCP(=O)(O)O)C(F)(F)P(=O)(O)O	76 µM
O=P(O)(O)C(F)(F)COCC(F)(F)P(=O)(O)O	265 µM
O=C(CP(=O)(O)O)NCCP(=O)(O)O	675 µM
O=P(O)(O)C(F)(F)C(O)(O)C(F)(F)P(=O)(O)O	72 µM
O=P(O)(O)C(F)(F)CCCCC(F)(F)P(=O)(O)O	1000 µM
O=C(NCCP(=O)(O)O)C(F)(F)P(=O)(O)O	6 µM
